Bioassay records from PubChem.
This is a sample that favours compounds with a hit; in the whole collection about 3.3% have one here.
Hep lipid drop: hepatic lipid droplet formation modulation. AML12 mouse hepatocytes, oleate lipid droplets, BODIPY imaging. inhibition, % at 6.5 µM. actives 0.4% (n = 240,000);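 active means lipid droplet intensity inhibited by at least 50%, with more than 500 cells counted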
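Material: mouse AML12 hepatocyte cell line, fixed after treatment; Timing: compound with oleate, overnight; Technique: high-content imaging of BODIPY-stained droplets and DAPI nuclei; Probe or stimulus: oleate, 100 µM final; Dosing: compound at 6.5 µM only.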
sPLA2-III inh: Blocks human group III sPLA2 activity | Q9NZ20 | QFRET BODIPY PC-A2 liposome hydrolysis, fluorescence | inhibition, % at 12.2 µM | actives 0.56% (n = 370,000);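 active means inhibition above mean plus 3 SD of compounds lying within the high and low control bounds, cut at about 19% in these data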;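 further: 0% = median of test compound wells and 100% = no enzyme DMSO wells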
HTR2A ag: mouse HTR2A agonism via beta-arrestin recruitment; P35363; CHO-K1 mHTR2A beta-arrestin complementation, luminescence; percent of 30 µM serotonin response; activation, % at 7.6 µM; actives 0.66% (n = 360,000);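 active means activation above a run cutoff, the mean activation of all tested compounds plus 3 SD, cut at about 14% in these data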;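 further: 0% = plate median of compound wells and 100% = 30 µM serotonin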
Target sequence (P35363 whole entry, looked up): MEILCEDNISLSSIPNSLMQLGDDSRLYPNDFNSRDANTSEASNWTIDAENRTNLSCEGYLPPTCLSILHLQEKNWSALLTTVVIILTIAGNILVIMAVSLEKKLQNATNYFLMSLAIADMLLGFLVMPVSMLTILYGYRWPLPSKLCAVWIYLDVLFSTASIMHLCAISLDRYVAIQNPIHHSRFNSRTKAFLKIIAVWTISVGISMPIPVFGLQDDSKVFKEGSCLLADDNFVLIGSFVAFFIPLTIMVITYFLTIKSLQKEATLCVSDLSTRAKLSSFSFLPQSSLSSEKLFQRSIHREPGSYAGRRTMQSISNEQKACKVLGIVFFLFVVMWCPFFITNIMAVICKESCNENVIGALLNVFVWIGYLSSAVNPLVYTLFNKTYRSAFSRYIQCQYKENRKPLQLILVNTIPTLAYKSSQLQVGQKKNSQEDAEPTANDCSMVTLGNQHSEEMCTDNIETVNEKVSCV
PfM18AAP inh-1: blocks P. falciparum M18 aspartyl aminopeptidase | inhibition, % at 7.35 µM | AID 1822 | actives 1.2% (n = 290,000) | recombinant PfM18AAP, H-Glu-NHMec fluorogenic cleavage;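 active means inhibition above the campaign mean inhibition over all tested compounds plus 3 SD, cut at about 28% in these data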;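 further: 0% = plate median of test compound wells and 100% = 2 mM ZnCl2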
Arr AP2 block: inhibitors of human beta-arrestin and AP2 interaction; FITC-arrestin peptide / GST-AP2 beads, flow cytometry; AP2 beta2 appendage carries R879A mutation; inhibition, % at 10 µM; actives 0.31% (n = 340,000); AID 504490;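 active means inhibition above a set limit, near 3 SD of compounds lacking own fluorescence, cut at about 54% in these data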;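 further: plate controls were DMSO wells for no effect and 5 µM unlabelled arrestin peptide for full effect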
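System: GST-AP2 R879A glutathione beads | Also added: FITC-arrestin peptide, 50 nM | Times: 12 min plus 1 h, RT | Signal: Bead flow cytometry, FITC channel | Buffer or medium: PBS with 0.05% Tween 20 and 0.1% BSA | Read-out basis: Percent drop in bead-associated FITC signal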
NRP1-CendR mod: alters CendR peptide binding to human NRP-1; O14786; FAM-RPARPAR peptide binding to NRP-1, fluorescence polarization; inhibition, % at 25 µM; actives 0.85% (n = 360,000); AID 602438;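 active means inhibition or corrected inhibition above about 18%, plus a signal ratio from 0.5 to 1.5, limit read from the data, passing the limit was not always enough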
PfM18AAP inh-2: confirmation of Plasmodium falciparum M18 aspartyl aminopeptidase inhibitors. recombinant PfM18AAP, H-Glu-NHMec fluorogenic cleavage. AID 2170. actives 28% (n = 2,400). shares compounds with PfM18AAP inh-1. inhibition, % at 7.35 µM;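 active means mean inhibition over replicate wells above the hit cutoff set for the earlier primary screen, cut at about 29% in these data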;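 further: 0% = median of test compound wells and 100% = 2 mM ZnCl2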
CTSL1 counter: counter-screen for PFM18AAP inhibitors: confirmation of human cathepsin L inhibitors; shares compounds with PfM18AAP inh-1; purified cathepsin L1, Z-Leu-Arg-MCA fluorescence; inhibition, % at 5.96 µM; 2,400 tested, under 10 active;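 active means average inhibition across replicates above the hit cutoff set in the earlier primary screen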;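 further: 0% = median of test compound wells and 100% = Z-Phe-Ala-diazomethylketone 1 µM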
Starred values were filed as active, the others as inactive; / = no result shown.

SMILES	Hep lipid drop	sPLA2-III inh	HTR2A ag	PfM18AAP inh-1	Arr AP2 block	NRP1-CendR mod	PfM18AAP inh-2	CTSL1 counter
COc1ccc(N(CC(=O)N/N=C/c2ccc(OC)cc2OC)S(=O)(=O)c2ccccc2)cc1	/	1	-2	-1	-16	10	/	/
COC(=O)[C@]12C[C@H](CC(=O)NCCCCc3ccccc3)C(=O)N(Cc3ccco3)C1=C[C@H](C1CCCC1)O[C@@H]2C	/	-21	/	/	/	/	/	/
COC(=O)c1c(-c2ccc(OC)cc2)sc2ccc(OC)cc12	/	-5	2	/	2	15	/	/
O=C(NNc1nc2ccccc2s1)Nc1ccc(Cl)c(Cl)c1	4	6	1	60*	-9	5	49*	-4
O=C(CSc1ncn[nH]1)c1ccccc1	/	-9	1	42*	7	16	53*	-4
Oc1ccc(N2CCN(Cc3cc4c(cc3Br)OCCO4)CC2)cc1	-4	4	-15	39*	0	2	-13	-1
COC(=O)C1CCN(C(=O)CCn2nnc(-c3cccs3)n2)CC1	/	10	/	/	/	/	/	/
COc1ccccc1CN(Cc1cc2cc3c(cc2[nH]c1=O)OCCO3)Cc1nnnn1Cc1ccco1	/	1	-1	21	6	-27	/	/
O=C(Nc1nc(=O)c2ccccc2s1)c1ccc(F)cc1	3	1	-1	42*	5	-7	-32	-1
COC(=O)COc1ccc(C)cc1-n1nc2ccccc2n1	11	-1	2	38*	54	0	-39	-5
O=C(N/N=C/c1ccc(O)c(O)c1)N/N=C/c1ccc(O)c(O)c1	13	-11	-3	80*	33	-45	64*	-5
Cc1c(C(=O)N(Cc2ccccc2)C2CCS(=O)(=O)C2)oc2ccccc12 (stereo not given)	-5	-8	-6	5	7	-9	/	/
Cc1ccc(CN2CC(C(=O)Nc3nnc(SCc4c(Cl)cccc4Cl)s3)CC2=O)cc1 (stereo not given)	8	-8	6	1	27	-3	/	/
CCOc1ccc(/C=N/Nc2ccc(Cl)nn2)c(O)c1	7	1	4	36*	-10	13	-30	-1
C1CN(c2nc(N3CCOCC3)nc(N3CCOCC3)n2)CCO1	10	/	/	6	/	/	/	/
O=C(NCCCN1CCc2ccccc2C1)Nc1ccc(Br)cc1	3	-16	4	-4	10	6	/	/
Cc1nnc(N/N=C\c2ccc(-c3cccc(C(=O)O)c3)o2)n1N	21	-4	-5	51*	-21	-17	5	-2
O=C(O)c1cccc(N/N=C(\N=Nc2ccccc2)c2ccccc2)c1	/	5	6	/	5	12	/	/
Oc1cc2c(cc1CN1CCc3ccccc3C1)OCO2	7	7	2	37*	50	5	12	-6
Cc1ccc(C(C(=O)NC(C)(C)C)N(Cc2cccs2)C(=O)c2csnn2)cc1 (stereo not given)	/	2	-4	35*	26	11	-53	1
COc1cccc2sc3ccc(NCCC4CCCN4C)cc3c(=O)c12 (stereo not given)	15	1	-7	33*	4	-16	-45	-2
O=C(Nc1ccc(NC(=O)c2cccs2)cc1)c1cccs1	15	0	7	8	25	0	/	/
FC(F)(F)c1ccccc1NC(=S)Nn1cnnc1	0	-2	0	75*	-6	7	56*	-2
N=C1C(c2nc3ccccc3[nH]2)=C(O)CN1c1ccc(CC(=O)O)cc1	1	1	-1	12	4	-37	/	/
O=C(CC(=O)c1ccccc1)Nc1cccnc1	-3	-4	5	-15	-6	14	/	/
